The source made the active and inactive calls. The rule behind the calls is not given here.
Tests used:
[1] = molecular target: T1, 5-hydroxytryptamine receptor 3A (Cavia porcellus) (UniProt O70212); assay: Agonist activity at 5HT3 receptor in Hartley guinea-pig ileum assessed as muscle contraction; assay type: functional, tissue-based
T1 sequence (whole entry): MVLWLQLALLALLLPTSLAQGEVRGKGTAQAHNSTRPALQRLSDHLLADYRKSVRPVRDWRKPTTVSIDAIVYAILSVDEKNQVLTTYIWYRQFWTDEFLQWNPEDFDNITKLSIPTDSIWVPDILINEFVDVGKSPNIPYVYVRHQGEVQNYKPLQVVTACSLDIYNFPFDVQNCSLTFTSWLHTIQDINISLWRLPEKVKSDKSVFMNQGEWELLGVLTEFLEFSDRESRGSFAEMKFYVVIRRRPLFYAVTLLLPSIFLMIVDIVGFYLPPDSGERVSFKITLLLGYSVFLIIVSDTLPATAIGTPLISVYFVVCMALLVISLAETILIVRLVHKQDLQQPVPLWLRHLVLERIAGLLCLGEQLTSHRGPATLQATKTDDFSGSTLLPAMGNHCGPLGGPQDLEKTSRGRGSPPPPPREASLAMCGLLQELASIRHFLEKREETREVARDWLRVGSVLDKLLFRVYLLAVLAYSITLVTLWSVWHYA
In short: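 Compounds added to the bath and contractions recorded isometrically. pD2 = negative log molar concentration giving 50% of maximum contraction, from individual concentration–response curves.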

[2] = molecular target: T1, 5-hydroxytryptamine receptor 3A (Cavia porcellus); assay: Intrinsic activity at 5HT3 receptor in Hartley guinea-pig ileum assessed as muscle contraction relative to 5-hydroxytryptamine; assay type: tissue-based
[3] = molecular target: T1, 5-hydroxytryptamine receptor 3A (Cavia porcellus); assay: Antagonist activity at 5HT3 receptor in Hartley guinea-pig ileum assessed as effect on 5-hydroxytryptamine-induced muscle contraction; assay type: functional, tissue-based; set-up: concentration or dose not given beside the values
In short: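 Contractions to 5-HT recorded isometrically with and without compound present. Vehicle-treated preparation served as time-matched control. Antagonism expressed as the ratio of 5-HT contractile response in presence versus absence of compound.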

[4] = molecular target: T1, 5-hydroxytryptamine receptor 3A (Cavia porcellus); assay: Intrinsic activity at 5HT3 receptor in Hartley guinea-pig ileum assessed as muscle contraction at 0.1 mM relative to 5-hydroxytryptamine; assay type: tissue-based

Row | Structure (SMILES) | pD2 [1] | Intrinsic activity [2] | Activity [3] [%] | Activity [4]
1 | COc1cc(Cl)cc2nc(N3CCN(C)CC3)oc12 | 6.16 | 0.62 | 92 | 
2 | CC(=O)c1ccc2oc(N3CCN(C)CC3)nc2c1 | < 4 |  | 22 | inactive
3 | CN1CCN(c2nc3cc(Cl)cc(Cl)c3o2)CC1 | 6.51 | 0.14 | 90 | 
4 | CCOC(=O)c1ccc2oc(N3CCN(C)CC3)nc2c1 | < 4 |  | 28 | inactive
5 | CN1CCN(c2nc3cccc(Cl)c3o2)CC1 | 5.5 | 0.24 | 90 | 
6 | CN1CCN(c2nc3cc(Br)ccc3o2)CC1 | 6.21 | 0.48 | 89 | 
7 | CC(C)c1cccc2nc(N3CCN(C)CC3)oc12 | < 4 |  | 81 | inactive
8 | CCc1cc(C)cc2nc(N3CCN(C)CC3)oc12 | 6.46 | 0.26 | 99 | 
9 | Cc1cc(Cl)c2oc(N3CCN(C)CC3)nc2c1 | 6.22 | 0.26 | 96 | 
10 | COc1ccc2oc(N3CCN(C)CC3)nc2c1 | 4.78 | 0.78 | 74 | 
11 | COc1cccc2nc(N3CCN(C)CC3)oc12 | < 4 |  | 57 | inactive
12 | CCc1cccc2nc(N3CCN(C)CC3)oc12 | 5.48 | 0.15 | 90 | 
13 | CN1CCN(c2nc3cc(C(F)(F)F)ccc3o2)CC1 | < 4 |  | 36 | inactive
14 | CN1C2CCCC1CC(NC(=O)c1nn(C)c3ccccc13)C2 (stereo not drawn) | < 4 |  | 100 | inactive
15 | Cc1cccc2nc(N3CCN(C)CC3)oc12 | 5.48 | 0.58 | 89 | 
16 | Cc1cc(C)c2oc(N3CCN(C)CC3)nc2c1 | 6.32 | 0.62 | 94 | 
17 | Cc1ccc2oc(N3CCN(C)CC3)nc2c1 | 6 | 0.72 | 87 | 
18 | CN1CCN(c2nc3cc([N+](=O)[O-])ccc3o2)CC1 | 6.1 | 0.52 | 79 | 
19 | CCc1ccc2oc(N3CCN(C)CC3)nc2c1 | < 4 |  | 63 | inactive
20 | CN1CCN(c2nc3cc(C(C)(C)C)ccc3o2)CC1 | < 4 |  | 47 | inactive
21 | CN1CCN(c2nc3cc(F)ccc3o2)CC1 | 5.57 | 0.64 | 91 | 
22 | CN1CCN(c2nc3ccccc3o2)CC1 | 5.01 | 0.62 | 82 | 
23 | Cc1cc(Cl)cc2nc(N3CCN(C)CC3)oc12 | 6.7 | 0.24 | 94 | 
24 | COc1cc(C)cc2nc(N3CCN(C)CC3)oc12 | 6.13 | 0.56 | 91 | 
25 | NCCc1c[nH]c2ccc(O)cc12 | 5.34 | 1 |  | 
26 | CCc1cc(Cl)cc2nc(N3CCN(C)CC3)oc12 | 6.82 | 0.17 | 100 | 
27 | CN1CCN(c2nc3cc(N)ccc3o2)CC1 | 4.97 | 0.76 | 73 | 
28 | CN1CCN(c2nc3cc(Cl)ccc3o2)CC1 | 6.07 | 0.5 | 92 | 
